{"source": "ChEMBL document CHEMBL4308900", "about": "“Synthesis and identification of 2,4-bisanilinopyrimidines bearing 2,2,6,6-tetramethylpiperidine-N-oxyl as potential Aurora A inhibitors” (Bioorg Med Chem, 2019)", "key": {"[1]": {"species_on_record": "Homo sapiens", "assay": "Selectivity ratio of IC50 for Aurora B in human HeLa cells to IC50 for Aurora A in human HeLa cells", "assay_type": "cell-based"}, "[2]": {"tested_on": "HeLa", "assay": "Disruption of spindle formation in human HeLa cells assessed as formation of abnormal mitotic spindles at 0.1 to 1 uM after 24 hrs by DAPI staining based immunofluorescence microscopic analysis", "assay_type": "functional, cell-based", "summary_of_the_method": "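HeLa cells on coverslips treated 24 h (0.1 or 1 μM; DMSO control); fixed in 4% paraformaldehyde, permeabilised in 0.1% Triton X-100 with 2% BSA, anti-α-tubulin overnight at 4 °C, FITC secondary 2 h room temperature, DAPI for DNA; confocal imaging.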"}, "[3]": {"tested_on": "HeLa", "assay": "Induction of apoptosis in human HeLa cells assessed as early apoptotic cells at 5 uM after 12 hrs by Annexin V-FITC/propidium iodide staining-based flow cytometric analysis (reference value: 0.75%)", "assay_type": "functional"}, "[4]": {"tested_on": "HeLa", "assay": "Induction of apoptosis in human HeLa cells assessed as necrotic cells at 5 uM after 12 hrs by Annexin V-FITC/propidium iodide staining-based flow cytometric analysis (reference value: 5.92%)", "assay_type": "functional"}, "[5]": {"tested_on": "HeLa", "assay": "Induction of apoptosis in human HeLa cells assessed as upregulation of caspase-3 protein expression up to 5 uM after 12 hrs by Western blot analysis", "assay_type": "functional, cell-based", "summary_of_the_method": "(§1)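 HeLa cells treated 12 h (0.1, 1, 5 μM for apoptosis proteins); lysed in Tris pH 7.5/NP-40/SDS buffer with protease inhibitors, equal protein on 10% SDS-PAGE, PVDF, 5% BSA block, primary antibodies overnight at 4 °C, β-actin loading control; mean ± SD.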"}, "[6]": {"biological_target": "T1, Aurora kinase B (Homo sapiens, UniProt Q96GD4)", "T1 sequence (Q96GD4 whole entry)": "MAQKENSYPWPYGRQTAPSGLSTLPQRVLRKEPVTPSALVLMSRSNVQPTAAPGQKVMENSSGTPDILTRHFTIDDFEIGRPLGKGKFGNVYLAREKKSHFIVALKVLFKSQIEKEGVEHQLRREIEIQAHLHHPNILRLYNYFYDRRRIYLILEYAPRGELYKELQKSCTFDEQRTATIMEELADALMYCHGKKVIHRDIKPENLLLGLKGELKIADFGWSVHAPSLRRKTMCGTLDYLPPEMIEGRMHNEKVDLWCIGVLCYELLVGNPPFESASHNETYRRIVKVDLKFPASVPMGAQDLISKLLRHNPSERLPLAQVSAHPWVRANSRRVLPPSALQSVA", "assay": "Inhibition of Aurora B phosphorylation at Thr232 residue in human HeLa cells after 12 hrs by ELISA", "assay_type": "cell-based"}, "[7]": {"tested_on": "HeLa", "assay": "Induction of apoptosis in human HeLa cells assessed as upregulation of Bad protein expression up to 5 uM after 12 hrs by Western blot analysis", "assay_type": "functional, cell-based", "summary_of_the_method": "as §1"}, "[8]": {"tested_on": "HeLa", "assay": "Induction of apoptosis in human HeLa cells assessed as late apoptotic cells at 1 uM after 12 hrs by Annexin V-FITC/propidium iodide staining-based flow cytometric analysis (reference value: 2.32%)", "assay_type": "functional"}, "[9]": {"tested_on": "HeLa", "assay": "Induction of apoptosis in human HeLa cells assessed as upregulation of caspase-9 protein expression up to 5 uM after 12 hrs by Western blot analysis", "assay_type": "functional, cell-based", "summary_of_the_method": "as §1"}, "[10]": {"biological_target": "T1, Aurora kinase B", "assay": "Inhibition of Aurora B (unknown origin) using kemptide acetate salt as substrate after 30 mins by kinase-Glo luminescence method"}, "[11]": {"tested_on": "HeLa", "assay": "Cell cycle arrest in human HeLa cells assessed as accumulation at G1 phase at 1 uM after 12 hrs by propidium iodide staining-based flow cytometric analysis (reference value: 70.68%)", "assay_type": "functional", "summary_of_the_method": "(§2)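 HeLa cells exposed 12 h to 1 or 5 μM compound diluted from DMSO (DMSO control), fixed, stained with propidium iodide; DNA content measured by flow cytometry and G1, S, G2/M fractions calculated from the DNA histogram.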"}, "[12]": {"tested_on": "HeLa", "assay": "Cell cycle arrest in human HeLa cells assessed as accumulation at S phase at 5 uM after 12 hrs by propidium iodide staining-based flow cytometric analysis (reference value: 5.74%)", "assay_type": "functional", "summary_of_the_method": "as §2"}, "[13]": {"species_on_record": "Homo sapiens", "assay": "Selectivity ratio of IC50 for Aurora B (unknown origin) to IC50 for Aurora A (unknown origin)"}, "[14]": {"tested_on": "HeLa", "assay": "Antiproliferative activity against human HeLa cells after 48 hrs by MTT assay", "assay_type": "functional", "summary_of_the_method": "(§3)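 MTT assay: cells attached 4–6 h at 37 °C, 5% CO2, then exposed 48 h to graded concentrations from DMSO stocks; 5 mg/mL MTT added for 4 h, formazan dissolved in DMSO, absorbance at 490 nm. GI50 from log plot of percent of control versus concentration; mean of three independent experiments.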"}, "[15]": {"tested_on": "HeLa", "assay": "Cell cycle arrest in human HeLa cells assessed as decrease in cdc2 protein expression up to 5 uM after 12 hrs by Western blot analysis", "assay_type": "functional, cell-based", "summary_of_the_method": "as §1"}, "[16]": {"biological_target": "T2, Aurora kinase A (Homo sapiens, UniProt O14965)", "T2 sequence (O14965 whole entry)": "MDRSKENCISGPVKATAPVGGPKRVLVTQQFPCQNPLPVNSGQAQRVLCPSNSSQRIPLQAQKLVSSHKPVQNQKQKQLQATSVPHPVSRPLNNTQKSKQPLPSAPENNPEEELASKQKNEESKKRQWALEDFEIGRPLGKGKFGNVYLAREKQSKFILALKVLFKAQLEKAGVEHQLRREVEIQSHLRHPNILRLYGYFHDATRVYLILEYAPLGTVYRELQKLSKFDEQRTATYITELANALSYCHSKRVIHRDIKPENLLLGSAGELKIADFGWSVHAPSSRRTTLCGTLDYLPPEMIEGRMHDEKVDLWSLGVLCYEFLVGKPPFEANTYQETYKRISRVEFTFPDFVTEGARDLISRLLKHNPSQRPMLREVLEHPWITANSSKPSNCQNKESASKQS", "assay": "Inhibition of Aurora A phosphorylation at Thr288 residue in human HeLa cells after 12 hrs by ELISA", "assay_type": "cell-based"}, "[17]": {"tested_on": "HeLa", "assay": "Cell cycle arrest in human HeLa cells assessed as accumulation at G2/M phase at 1 uM after 12 hrs by propidium iodide staining-based flow cytometric analysis (reference value: 23.57%)", "assay_type": "functional", "summary_of_the_method": "as §2"}, "[18]": {"tested_on": "HeLa", "assay": "Induction of apoptosis in human HeLa cells assessed as downregulation of Bcl-2 protein expression up to 5 uM after 12 hrs by Western blot analysis", "assay_type": "functional, cell-based", "summary_of_the_method": "as §1"}, "[19]": {"tested_on": "A549", "assay": "Antiproliferative activity against human A549 cells after 48 hrs by MTT assay", "assay_type": "functional", "conditions": "A549, 48 h", "summary_of_the_method": "as §3"}}, "note": "Calls of active or inactive are those of the source. The rule behind the calls is not given here.", "data": [{"smiles": "CC1(C)CC(NC(=O)c2ccc(Nc3ncc(F)c(Nc4ccc(C(=O)Nc5ccccc5Cl)cc4)n3)cc2)CC(C)(C)N1[O]", "values": [{"measurement": "Ratio IC50", "setting": "[1]", "result": 67}, {"measurement": "Activity", "setting": "[2]", "result": "Active"}, {"measurement": "Activity", "setting": "[3]", "result": 4.85, "unit": "%"}, {"measurement": "Activity", "setting": "[4]", "result": 10.75, "unit": "%"}, {"measurement": "Activity", "setting": "[5]", "result": "Active"}, {"measurement": "IC50", "setting": "[6]", "result": 538, "unit": "nM"}, {"measurement": "Activity", "setting": "[7]", "result": "Active"}, {"measurement": "Activity", "setting": "[8]", "result": 8.06, "unit": "%"}, {"measurement": "Activity", "setting": "[9]", "result": "Active"}, {"measurement": "IC50", "setting": "[10]", "result": 2.55, "unit": "nM"}, {"measurement": "Activity", "setting": "[11]", "result": 48, "unit": "%"}, {"measurement": "Activity", "setting": "[12]", "result": 0, "unit": "%"}, {"measurement": "Ratio IC50", "setting": "[13]", "result": 42}, {"measurement": "GI50", "setting": "[14]", "result": 400, "unit": "nM"}, {"measurement": "Activity", "setting": "[15]", "result": "Active"}, {"measurement": "IC50", "setting": "[16]", "result": 8, "unit": "nM"}, {"measurement": "Activity", "setting": "[17]", "result": 40.67, "unit": "%"}, {"measurement": "Activity", "setting": "[18]", "result": "Active"}, {"measurement": "GI50", "setting": "[19]", "result": 1100, "unit": "nM"}]}]}
